The source made the active and inactive calls. The rule behind the calls is not given here.
Legend:
Glucagon receptor [1] = target: T1, Glucagon receptor (Homo sapiens, UniProt P47871); experiment: Binding affinity to human recombinant glucagon receptor expressed in BHK cells by membrane filter assay; format: cell-based
[2] = Half life in monkey at 0.3 to 3 mg/kg, iv; format: ADME, organism-based, Macaca mulatta; parameters: dose 0.3-3 mg/kg, route intravenous; conditions: rhesus monkey, in vivo
Method in brief: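 In the anesthetized glucagon-challenged monkey study, compound was given intravenously. Blood samples were assayed for compound, and plasma concentration-time profiles yielded the half-life.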

[3] = Clearance in fasted Sprague-Dawley rat at 1.62 mg/kg, iv and 3.04 mg/kg, po by HTLC-MS/MS analysis; format: ADME, organism-based; conditions: in vivo
Method in brief: (§1)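 Rats were dosed intravenously and perorally in separate arms, and plasma concentration-time profiles were obtained. Half-life was taken from the iv arm. Clearance, oral bioavailability, Cmax and Tmax were derived from the profiles.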

[4] = Oral bioavailability in fasted Beagle dog at 0.5 mg/kg; format: ADME, organism-based, Canis lupus familiaris; conditions: in vivo
Method in brief: (§2)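 Separate intravenous and peroral dosing arms per compound, with plasma concentration followed against time. Oral bioavailability (F_po) is reported per compound together with the intravenous half-life and clearance. The dose used for each arm is listed per compound.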

[5] = Half life in fasted Beagle dog at 0.25 mg/kg, iv; format: ADME, organism-based, Canis lupus familiaris; parameters: dose 0.25 mg/kg, route intravenous; conditions: in vivo
Method in brief: (§3)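 Dogs were dosed at 0.25 mg/kg iv and 0.5 mg/kg po, and plasma concentration was followed over time. Half-life came from the iv arm; clearance, Cmax and Tmax were also derived.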

[6] = Binding affinity to glucagon receptor in monkey liver membrane by membrane filter assay; format: cell membranes, Macaca mulatta
Rhesus monkey = experiment: Antihyperglycemic activity against glucagon-stimulated glycaemia in iv dosed hyperglucagonaemia/hyperglycaemia monkey model assessed as decrease in plasma glucose level preincubated for 5 mins before glucagon challenge measured after 30 mins; format: functional, organism-based; conditions: Macaca mulatta
Method in brief: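 Anesthetized monkeys challenged with exogenous glucagon received compound intravenously. Plasma glucose was followed over time to gauge blockade of glucagon-stimulated glycaemia.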

[7] = Binding affinity to glucagon receptor in pig liver membrane by membrane filter assay; format: cell membranes, Sus scrofa
Hepatocyte [8] = experiment: Inhibition of glucagon-stimulated glucose production in rat primary hepatocytes; format: functional, cell-based
Glucagon receptor [9] = target: T1, Glucagon receptor; experiment: Displacement of [125I]porcine glucagon from human recombinant glucagon receptor expressed in BHK cells by scintillation proximity assay; format: cell-based
[10] = Clearance in fasted Beagle dog at 0.25 mg/kg, iv and 0.5 mg/kg, po; format: ADME, organism-based, Canis lupus familiaris; conditions: in vivo; method in brief: as §3
Glucagon receptor [11] = target: Glucagon receptor (Rattus norvegicus, UniProt P30082); experiment: Binding affinity to glucagon receptor in rat liver membrane by membrane filter assay; format: cell membranes
[12] = Oral bioavailability in fasted Sprague-Dawley rat at 3.04 mg/kg by HTLC-MS/MS analysis; format: ADME, organism-based; conditions: in vivo; method in brief: as §2
[13] = Tmax in fasted Beagle dog at 0.25 mg/kg, iv and 0.5 mg/kg, po; format: ADME, organism-based, Canis lupus familiaris; conditions: in vivo
Method in brief: (§4)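 Plasma concentration–time profiles were recorded after separate intravenous and peroral dosing at the per-compound doses listed. T_max is reported in min alongside C_max (ng/mL), intravenous half-life and clearance ((mL/min)/kg).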

[14] = Cmax in fasted Beagle dog at 0.25 mg/kg, iv and 0.5 mg/kg, po; format: ADME, organism-based, Canis lupus familiaris; conditions: in vivo; method in brief: as §3
[15] = target: T2, Gastric inhibitory polypeptide receptor (Homo sapiens, UniProt P48546); experiment: Binding affinity to human recombinant GIPR expressed in BHK cells by membrane filter assay; format: cell-based
T2 sequence (P48546 whole entry): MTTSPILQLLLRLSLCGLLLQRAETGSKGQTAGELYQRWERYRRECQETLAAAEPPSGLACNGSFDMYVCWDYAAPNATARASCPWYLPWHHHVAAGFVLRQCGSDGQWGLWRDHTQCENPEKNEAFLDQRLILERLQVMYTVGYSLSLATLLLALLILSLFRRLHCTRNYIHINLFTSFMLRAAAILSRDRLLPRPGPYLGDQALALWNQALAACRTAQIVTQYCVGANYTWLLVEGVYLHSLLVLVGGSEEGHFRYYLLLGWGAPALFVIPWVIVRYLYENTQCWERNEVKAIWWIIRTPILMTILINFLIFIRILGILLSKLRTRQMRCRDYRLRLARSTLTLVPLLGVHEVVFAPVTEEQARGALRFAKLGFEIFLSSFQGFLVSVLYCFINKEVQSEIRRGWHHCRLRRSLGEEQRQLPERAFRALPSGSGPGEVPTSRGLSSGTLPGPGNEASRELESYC

Hepatocyte [16] = experiment: Inhibition of glucagon-stimulated glucose production in human primary hepatocytes preincubated for 10 mins before glucagon addition by NADH-linked hexokinase assay; format: functional, cell-based
Method in brief: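 Cultured primary human hepatocytes were preincubated with compound for 10 min, then glycogenolysis was induced with 5 nM glucagon for 60 min. Glucose in the medium was measured against basal glycogenolysis. Albumin was present in the assay medium. IC50 was calculated from four experiments, mean ± SEM.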

Glucagon receptor [17] = target: Glucagon receptor (Mus musculus, UniProt Q61606); experiment: Binding affinity to glucagon receptor in mouse liver membrane by membrane filter assay; format: cell membranes
[18] = target: T2, Gastric inhibitory polypeptide receptor; experiment: Displacement of [125I]porcine GIP from human recombinant GIPR receptor expressed in BHK cells by scintillation proximity assay; format: cell-based
Homo sapiens [19] = organism: Homo sapiens; experiment: Selectivity ratio of IC50 for human recombinant glucagon receptor to IC50 for human recombinant GIPR
Method in brief: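 Competition binding of compounds to recombinant human glucagon and GIP receptors on BHK cell membranes, run in parallel as a scintillation proximity assay and, for selected compounds, as a membrane filtration assay.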

[20] = Cmax in fasted Sprague-Dawley rat at 1.62 mg/kg, iv and 3.04 mg/kg, po; format: ADME, organism-based; conditions: in vivo; method in brief: as §1
[21] = Binding affinity to glucagon receptor in rabbit liver membrane by membrane filter assay; format: cell membranes, Oryctolagus cuniculus
[22] = Tmax in fasted Sprague-Dawley rat at 1.62 mg/kg, iv and 3.04 mg/kg, po; format: ADME, organism-based; conditions: in vivo; method in brief: as §4
[23] = Half life in fasted Sprague-Dawley rat plasma at 1.62 mg/kg, iv by HTLC-MS/MS analysis; format: ADME, organism-based; parameters: dose 1.62 mg/kg, route intravenous; method in brief: as §1
Homo sapiens [24] = organism: Homo sapiens; experiment: Selectivity for human recombinant glucagon receptor over human GLP1R
[25] = Binding affinity to glucagon receptor in dog liver membrane by membrane filter assay; format: cell membranes, Canis lupus familiaris
[26] = Oral bioavailability in fasted Sprague-Dawley rat at 3.19 mg/kg by HTLC-MS/MS analysis; format: ADME, organism-based; conditions: in vivo; method in brief: as §2
[27] = Clearance in fasted Sprague-Dawley rat at 1.49 mg/kg, iv and 3.19 mg/kg, po; format: ADME, organism-based; conditions: in vivo; method in brief: as §1
[28] = Cmax in fasted Sprague-Dawley rat at 1.49 mg/kg, iv and 3.19 mg/kg, po; format: ADME, organism-based; conditions: in vivo; method in brief: as §1
[29] = Half life in fasted Sprague-Dawley rat plasma at 1.49 mg/kg, iv by HTLC-MS/MS analysis; format: ADME, organism-based; parameters: dose 1.49 mg/kg, route intravenous; method in brief: as §1
[30] = Tmax in fasted Sprague-Dawley rat at 1.49 mg/kg, iv and 3.19 mg/kg, po; format: ADME, organism-based; conditions: in vivo; method in brief: as §4
[31] = Oral bioavailability in fasted Sprague-Dawley rat at 3.9 mg/kg by HTLC-MS/MS analysis; format: ADME, organism-based; conditions: in vivo; method in brief: as §2
[32] = Cmax in fasted Sprague-Dawley rat at 1.9 mg/kg, iv and 3.9 mg/kg, po by HTLC-MS/MS analysis; format: ADME, organism-based; conditions: in vivo; method in brief: as §1
[33] = Tmax in fasted Sprague-Dawley rat at 1.9 mg/kg, iv and 3.9 mg/kg, po by HTLC-MS/MS analysis; format: ADME, organism-based; conditions: in vivo; method in brief: as §4
[34] = Half life in fasted Sprague-Dawley rat plasma at 1.9 mg/kg, iv by HTLC-MS/MS analysis; format: ADME, organism-based; parameters: dose 1.9 mg/kg, route intravenous; method in brief: as §1
[35] = Clearance in fasted Sprague-Dawley rat at 1.9 mg/kg, iv and 3.9 mg/kg, po by HTLC-MS/MS analysis; format: ADME, organism-based; conditions: in vivo; method in brief: as §1
[36] = Cmax in fasted Sprague-Dawley rat at 1.58 mg/kg, iv and 3.16 mg/kg, po; format: ADME, organism-based; conditions: in vivo; method in brief: as §1
[37] = Clearance in fasted Sprague-Dawley rat at 1.58 mg/kg, iv and 3.16 mg/kg, po; format: ADME, organism-based; conditions: in vivo; method in brief: as §1
[38] = Tmax in fasted Sprague-Dawley rat at 1.58 mg/kg, iv and 3.16 mg/kg, po; format: ADME, organism-based; conditions: in vivo; method in brief: as §4
[39] = Half life in fasted Sprague-Dawley rat plasma at 1.58 mg/kg, iv by HTLC-MS/MS analysis; format: ADME, organism-based; parameters: dose 1.58 mg/kg, route intravenous; method in brief: as §1
[40] = Oral bioavailability in fasted Sprague-Dawley rat at 3.16 mg/kg by HTLC-MS/MS analysis; format: ADME, organism-based; conditions: in vivo; method in brief: as §2

T1 sequence (P47871 whole entry): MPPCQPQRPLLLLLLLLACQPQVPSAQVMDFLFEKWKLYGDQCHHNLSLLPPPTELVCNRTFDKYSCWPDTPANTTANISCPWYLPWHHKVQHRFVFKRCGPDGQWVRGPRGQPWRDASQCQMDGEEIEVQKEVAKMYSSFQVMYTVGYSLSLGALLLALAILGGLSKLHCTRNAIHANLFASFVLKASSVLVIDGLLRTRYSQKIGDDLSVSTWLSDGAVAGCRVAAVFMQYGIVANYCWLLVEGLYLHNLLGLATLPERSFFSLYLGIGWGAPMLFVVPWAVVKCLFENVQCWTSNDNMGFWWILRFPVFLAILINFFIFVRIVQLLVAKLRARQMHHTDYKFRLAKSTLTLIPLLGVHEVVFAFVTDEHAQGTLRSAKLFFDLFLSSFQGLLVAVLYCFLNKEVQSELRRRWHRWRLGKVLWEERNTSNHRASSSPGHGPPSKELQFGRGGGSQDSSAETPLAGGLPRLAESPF
Glucagon receptor (Mus musculus, UniProt Q61606), sequence (Q61606 whole entry): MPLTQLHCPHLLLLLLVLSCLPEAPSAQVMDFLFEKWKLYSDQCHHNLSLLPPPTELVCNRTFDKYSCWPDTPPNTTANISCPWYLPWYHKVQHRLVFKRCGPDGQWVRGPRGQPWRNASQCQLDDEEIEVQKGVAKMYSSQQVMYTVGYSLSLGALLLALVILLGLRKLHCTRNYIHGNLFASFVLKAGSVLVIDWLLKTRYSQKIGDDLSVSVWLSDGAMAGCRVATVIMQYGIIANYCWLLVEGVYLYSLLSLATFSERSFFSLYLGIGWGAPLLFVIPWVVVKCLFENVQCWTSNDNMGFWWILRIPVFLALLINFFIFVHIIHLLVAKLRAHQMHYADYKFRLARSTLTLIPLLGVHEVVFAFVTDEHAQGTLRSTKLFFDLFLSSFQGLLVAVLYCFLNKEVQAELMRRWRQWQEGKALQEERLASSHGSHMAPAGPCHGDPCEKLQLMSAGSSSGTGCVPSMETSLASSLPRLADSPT
Glucagon receptor (Rattus norvegicus, UniProt P30082), sequence (P30082 whole entry): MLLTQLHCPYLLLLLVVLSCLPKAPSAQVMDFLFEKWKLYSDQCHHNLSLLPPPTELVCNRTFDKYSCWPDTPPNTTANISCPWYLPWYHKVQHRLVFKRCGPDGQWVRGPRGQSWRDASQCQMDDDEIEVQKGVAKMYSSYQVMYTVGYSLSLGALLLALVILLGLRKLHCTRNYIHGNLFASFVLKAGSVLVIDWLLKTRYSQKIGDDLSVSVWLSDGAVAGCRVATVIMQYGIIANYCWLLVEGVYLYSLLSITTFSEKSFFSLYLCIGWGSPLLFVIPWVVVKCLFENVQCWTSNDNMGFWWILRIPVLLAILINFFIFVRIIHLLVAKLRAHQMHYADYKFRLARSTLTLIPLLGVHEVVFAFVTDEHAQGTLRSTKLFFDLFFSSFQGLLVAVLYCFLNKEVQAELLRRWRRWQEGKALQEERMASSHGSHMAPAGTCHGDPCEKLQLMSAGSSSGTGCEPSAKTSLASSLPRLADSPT

Structure (SMILES)	IC50 (Glucagon receptor [1]) [µM]	bioavailability [4] [%]	half-life [5] [h]	IC50 [6] [µM]	IC50 [7] [µM]	inhibition (Hepatocyte [8])	IC50 (Glucagon receptor [9]) [µM]	clearance [10] [mL/min/kg]	IC50 (Glucagon receptor [11]) [µM]	Tmax [13] [h]	Cmax [14] [ng/mL]	IC50 [15] [µM]	IC50 (Hepatocyte [16]) [µM]	IC50 (Glucagon receptor [17]) [µM]	IC50 [18] [µM]	fold change (FC) (Homo sapiens [19])	fold change (FC) (Homo sapiens [24])	IC50 [25] [µM]	other results
O=C(O)CCNC(=O)c1ccc(CN(c2ccc(C(F)(F)F)cc2)c2nc(-c3ccc(Cl)cc3)cs2)cc1	0.093	141	1.73	0.114	7	inactive	0.092	2.23	2.7	1.5	1250	1.1	6.7	0.648	0.99	5	> 50	0.155	half-life [2]: 5.23 h; clearance [3]: 1 mL/min/kg; Activity (Rhesus monkey): Dose-dependent effect; bioavailability [12]: 58%; Cmax [20]: 2100 ng/mL; IC50 [21]: 1.6 µM; Tmax [22]: 1.42 h; half-life [23]: 3.8 h
O=C(O)CCNC(=O)c1ccc(CN(c2ccc(OC(F)(F)F)cc2)c2nc(-c3ccc(C(F)(F)F)cc3)cs2)cc1	0.051	55	3.92	0.072	5.3	inactive	0.092	0.78	2	1.47	1000	0.48	3.6	0.552	0.833	5	> 50	0.096	bioavailability [26]: 29%; clearance [27]: 2 mL/min/kg; Cmax [28]: 638 ng/mL; half-life [29]: 7.57 h; Tmax [30]: > 6 h
O=C(O)CCNC(=O)c1ccc(CN(c2ccc(C3=CCCCC3)cc2)c2nc(-c3ccc(C(F)(F)F)cc3)cs2)cc1							0.048								0.368	5	> 50		bioavailability [31]: 3%; Cmax [32]: 36 ng/mL; Tmax [33]: 0.5 h; half-life [34]: 0.583 h; clearance [35]: 44 mL/min/kg
O=C(O)CCNC(=O)c1ccc(CC(c2ccc(Cl)cc2)c2nc(-c3ccc(C(F)(F)F)cc3)cs2)cc1 (centres undefined)	0.038						0.096					0.211			0.381	5	> 50		Cmax [36]: 117 ng/mL; clearance [37]: 28 mL/min/kg; Tmax [38]: 0.5 h; half-life [39]: 0.4 h; bioavailability [40]: 52%

Source: ChEMBL document CHEMBL1138494, “Human glucagon receptor antagonists with thiazole cores. A novel series with superior pharmacokinetic properties” (J Med Chem, 2009)
